SENP7 inh – SENP7 protease inhibitors, primary screen, biochemical, luminescence, uHTS. Sentrin-specific protease 7 (Homo sapiens), Q9BQF6. recombinant SENP7, Z-RLRGG-aminoluciferin luminescence, 40 min. inhibition, % at 5 µM. actives 1.5% (n = 330,000). AID 434973, 2010;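 active means inhibition above about 50% at the single test dose, limit read from the data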;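 further: plate controls were DMSO with enzyme for no effect and no enzyme buffer wells for full effect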
Target sequence (Q9BQF6 706-1050 limits assumed): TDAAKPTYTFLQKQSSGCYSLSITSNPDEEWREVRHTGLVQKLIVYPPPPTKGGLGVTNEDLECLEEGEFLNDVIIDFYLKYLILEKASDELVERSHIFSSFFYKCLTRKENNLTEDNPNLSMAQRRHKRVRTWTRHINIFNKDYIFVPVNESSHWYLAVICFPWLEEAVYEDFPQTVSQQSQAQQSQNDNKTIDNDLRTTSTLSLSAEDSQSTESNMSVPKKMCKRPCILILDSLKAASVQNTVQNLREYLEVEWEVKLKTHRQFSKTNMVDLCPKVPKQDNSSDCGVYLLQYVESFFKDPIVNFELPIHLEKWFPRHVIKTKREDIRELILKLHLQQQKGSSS
SENP6 block – SENP6 protease inhibitors, primary screen, biochemical, luminescence, uHTS; Recombinant SENP6 catalytic domain, aminoluciferin luminescence; inhibition, % at 10 µM; actives 1.8% (n = 330,000); AID 2599, 2010;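 active means inhibition above about 50% at the single tested dose, limit read from the data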;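 further: plate controls were DMSO wells with enzyme for no effect and DMSO wells lacking enzyme for full effect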
Platelet DG rel – inhibitors of platelet dense granule secretion, primary screen, cell-based, MLPCN, human platelets. human platelet-rich plasma, SFLLRN dense granule ATP release, luminescence. inhibition, %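 (compounds screened at 7.5 µM in platelet-rich plasma)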. actives 0.22% (n = 300,000);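 active means mean replicate score, as percent of positive control, at or above 50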
SENP8 block-1 – human SENP8 protease inhibitors, primary screen, biochemical, fluorescence, Nedd8 protein substrate, uHTS. AID 602440, 2012. Sentrin-specific protease 8 (Homo sapiens), Q96LD8. actives 0.64% (n = 360,000). recombinant SENP8. inhibition, % at 20 µM; in the data active means inhibition mostly above about 40%, no sharp cut-off; inactive means mostly below about 27%
Target sequence (Q96LD8 whole entry, looked up): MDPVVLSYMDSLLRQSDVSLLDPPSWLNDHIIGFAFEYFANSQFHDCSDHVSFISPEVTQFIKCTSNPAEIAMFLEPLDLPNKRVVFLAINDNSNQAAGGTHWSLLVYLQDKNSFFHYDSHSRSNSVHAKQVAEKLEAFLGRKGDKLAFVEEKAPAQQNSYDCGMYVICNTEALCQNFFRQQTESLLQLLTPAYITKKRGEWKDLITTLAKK
SENP1 inh – human SENP1 catalytic domain inhibitors, primary screen, biochemical, FRET, uHTS. Sentrin-specific protease 1 (Homo sapiens), Q9P0U3. recombinant SENP1 catalytic domain, CyPet-SUMO1-YPet FRET cleavage. inhibition, % at 10 µM. actives 0.21% (n = 360,000). AID 624204, 2012;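 active means inhibition at least 30% at 10 µM, raw YFP signal under a set limit, fluorescence ratio 0.5 to 1.5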;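 further: 0% = enzyme with DMSO and 100% = no enzyme wells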
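Test system: hSENP1 catalytic domain, recombinant; Amount: 20 pM final SENP1 enzyme; Medium: Tris pH 8 buffer plus EDTA, NaCl, BME, BSA, NP40, catalase; Schedule: 50 min enzyme reaction, room temperature, light-protected; Technique: FRET fluorescence in CFP and YFP emission channels; Controls: no-enzyme wells low, DMSO-plus-enzyme wells high control.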
SENP8 block-2 – SENP8 protease inhibitors, primary screen, biochemical, luminescence | inhibition, % at 10 µM | Sentrin-specific protease 8 (Homo sapiens), Q96LD8 | AID 2540, 2010 | purified SENP8, Z-RLRGG-aminoluciferin cleavage | actives 1.2% (n = 330,000); in the data active means inhibition above about 50%
SENP8 conf – SENP8 protease inhibitors, retest, confirmation, biochemical, luminescence, single concentration. shares compounds with SENP7 inh. Recombinant SENP8, Z-RLRGG-aminoluciferin luminescence, 60 min. inhibition, % at 12.5 µM. actives 40% (n = 6,200). AID 488912, 2010;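 active means mean inhibition across replicates above about 50%, limit read from the data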
SENP6 conf – SENP6 protease inhibitors, confirmation, biochemical, luminescence, single concentration; shares compounds with SENP7 inh; recombinant SENP6, Z-RLRGG-aminoluciferin luminescence; inhibition, % at 12.5 µM; actives 58% (n = 6,200); AID 488915, 2010
SENP7 conf – SENP7 protease inhibitors, retest, confirmation, biochemical, luminescence, single concentration; inhibition, % at 12.5 µM; shares compounds with SENP7 inh; recombinant SENP7, Z-RLRGG-aminoluciferin luminescence, 40 min; actives 69% (n = 6,200)
Casp3 SENP sel – caspase-3 protease inhibitors, confirmation, selectivity assay for SENP inhibitor project, biochemical, single concentration | shares compounds with SENP7 inh | purified caspase-3, Z-DEVD-aminoluciferin luminescence, 60 min | inhibition, % at 12.5 µM | actives 60% (n = 6,200) | AID 488918, 2010;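 active means mean inhibition above about 50%, limit read from the data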;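 further: plate controls were enzyme with DMSO for no effect and wells without caspase-3 for full effect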
Luc interf – counter-screen for SENP inhibitors: luminescence interference. shares compounds with SENP7 inh. Pre-incubated SENP8/Z-RLRGG-aminoluciferin, luciferase luminescence interference. inhibition, % at 12.5 µM. actives 39% (n = 6,200). AID 488919;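 active means mean inhibition above about 50% when retested at one dose, limit read from the data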;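 further: plate controls were DMSO wells with completed reaction for no effect and substrate without enzyme for full effect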
Active calls of the source: *; . = not tested or not shown. The list is not random: actives were taken first. Their share in the collection is about 2.6%.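 How the source made its calls, unless noted: active means mean inhibition above about 50% in the one-dose retest (limit read from the data); inactive means the rest.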

SMILES	SENP7 inh	SENP6 block	Platelet DG rel	SENP8 block-1	SENP1 inh	SENP8 block-2	SENP8 conf	SENP6 conf	SENP7 conf	Casp3 SENP sel	Luc interf
CC(Oc1ccccc1)C(=O)N1CCC2(CC1)CC(=O)c1ccccc1O2 (centres undefined)	2	-3	-21	-62	1	-5	.	.	.	.	.
CCCc1cc(=O)n2c([nH]c3ccccc32)c1C#N	8	51*	-5	-266	-7	42	24	38	51*	53*	44
O=C(Nc1ccc2c(c1)OCO2)c1cc(C2CCCCN2C(=O)c2ccc(Cl)cc2)on1 (centres undefined)	.	.	.	10	2	.	.	.	.	.	.
CC(=NCc1ccco1)c1c(C)[nH]n(-c2nc3ccccc3s2)c1=O	2	65*	-4	14	-4	24	3	2	73*	50	17
Cc1cccc(/C(N)=N/OC(=O)CCC2CCCCC2)c1	32	83*	-7	11	0	-4	67*	90*	98*	86*	83*
c1c2c(cc3sc(N4CCCCC4)nc13)OCO2	99*	101*	18	-9	-91	96*	97*	99*	103*	98*	95*
Cc1ccn2cc(-c3ccc(NC(=O)c4ccco4)cc3)nc2c1	64*	76*	6	-51	1	48	55*	53*	86*	74*	16
Cc1ccc(/C=C2\SC(=S)N(CCCC(=O)N3CCOCC3)C2=O)cc1	84*	84*	-1	11	1	84*	90*	89*	97*	72*	75*
Oc1c(Br)cc(C2N=C(c3ccccc3)NO2)cc1Br (centres undefined)	9	98*	4	-26	3	81*	-21	88*	96*	79*	91*
O=C(NCCn1cccn1)C1CCC(=O)N(CCc2ccc(Cl)cc2)C1 (centres undefined)	-9	-6	5	7	2	-2	.	.	.	.	.
C[C@@H]1CN([C@H](C)CO)C(=O)CCCn2nncc2CO[C@H]1CN(C)C(=O)c1ccc(N2CCN(C)CC2)cc1	.	.	.	7	-2	.	.	.	.	.	.
Nc1nccc(-c2cc(-c3ccc(Cl)cc3Cl)no2)n1	95*	95*	22	-208	-2	92*	80*	87*	91*	76*	42
CC(=O)N1CCN(S(=O)(=O)c2cccc(C(=O)NCCc3ccc(Cl)cc3)c2)CC1	0	-10	1	-5	-3	-7	.	.	.	.	.
O=C(C[C@@H]1C[C@@H]2c3cc(NC(=O)C4CCOCC4)ccc3O[C@@H]2[C@H](CO)O1)NCc1ccccn1	.	.	.	5	-1	.	.	.	.	.	.
O=C(O)c1ccc(CCCc2ccccc2)cc1	.	.	.	9	2	.	.	.	.	.	.
Cc1ccc(/C=C(\C#N)c2nc3ccccc3[nH]2)s1	84*	23	-18	-22	-25	13	40	31	93*	74*	61*
O=c1[nH]c2ccccc2nc1/C=C/c1ccc(F)cc1	55*	64*	2	-399	-25	59*	26	26	23	19	10
c1ccc(CSc2ncnc3c2cnn3-c2ccccc2)cc1	72*	71*	-10	-5	3	54*	9	7	19	5	8
O=C(O)c1cccc2c1C(=O)c1ccccc1-2	0	-9	-4	13	1	1	.	.	.	.	.
COc1ccc(/C=N/Nc2ccc(C(=O)O)cc2)cc1OC	86*	95*	6	-269	1	82*	89*	88*	99*	90*	83*
COc1nc(C)ccc1-c1noc(-c2cccs2)n1	70*	62*	-10	-15	-4	49	3	48	84*	41	14
Cc1cc(-c2cccs2)n[nH]1	3	-10	2	7	-2	-1	.	.	.	.	.
Cc1ccc(-c2cc(C(=O)N3CCCCCC3)no2)cc1	47	61*	-12	7	0	49	18	36	24	18	-2
CCOC(=O)CNC(=O)c1cccnc1Oc1ccc(Cl)cc1	0	-16	-18	32	0	-5	.	.	.	.	.
O=C(Nc1ccc2c(c1)OCCO2)c1cccs1	72*	76*	17	28	0	46	51*	50*	85*	81*	68*
SMILES	SENP7 inh	SENP6 block	Platelet DG rel	SENP8 block-1	SENP1 inh	SENP8 block-2	SENP8 conf	SENP6 conf	SENP7 conf	Casp3 SENP sel	Luc interf
CCC(=O)N1CCCC1(C)C(=O)Nc1ccc(C)c(C)c1 (centres undefined)	.	.	.	18	2	.	.	.	.	.	.
CCN(CC)S(=O)(=O)c1ccc2c(c1)c(=O)c(C(=O)N1CCN(c3ccccn3)CC1)cn2C	-3	-10	-1	10	4	-7	.	.	.	.	.
CCS(=O)(=O)c1nc(S(=O)(=O)c2ccc(C)cc2)c(NCCCN2CCOCC2)s1	-1	-4	-8	9	4	4	.	.	.	.	.
COc1cccc(-c2nnc(Nc3nc4c(F)cccc4s3)o2)c1	37	90*	3	-278	-31	84*	4	84*	2	60*	50*
Brc1cccc(-c2nc3c4ccccc4ccn3c2Cc2ccccc2)c1	.	.	.	-220	0	.	.	.	.	.	.
COc1cccc(C(=O)/C=C/Nc2ccc(NC(C)=O)cc2)c1	87*	93*	35	-98	-27	79*	90*	89*	98*	87*	89*
Cc1ccccc1-c1nnc(-c2ccccc2)o1	83*	87*	4	17	0	83*	78*	88*	98*	84*	74*
